Assays:
Stearoyl-CoA desaturase [1] = target: T1, Stearoyl-CoA desaturase (Homo sapiens, UniProt O00767); test: Inhibition of human SCD1 expressed in human 293A cells assessed as conversion of [14C]stearate to [14C]oleate; assay type: cell-based
T1 sequence (O00767 whole entry): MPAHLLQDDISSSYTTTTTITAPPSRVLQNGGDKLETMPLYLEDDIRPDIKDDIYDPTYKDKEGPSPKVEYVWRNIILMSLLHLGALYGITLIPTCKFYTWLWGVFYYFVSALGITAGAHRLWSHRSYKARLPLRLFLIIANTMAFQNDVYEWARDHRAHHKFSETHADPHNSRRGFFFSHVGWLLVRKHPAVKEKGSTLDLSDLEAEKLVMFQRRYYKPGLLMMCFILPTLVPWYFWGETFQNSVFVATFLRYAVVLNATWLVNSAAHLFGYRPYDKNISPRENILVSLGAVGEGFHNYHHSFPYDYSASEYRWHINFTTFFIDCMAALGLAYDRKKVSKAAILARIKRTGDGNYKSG

[2] = Cmax in C57BL/6J mouse at 20 mg/kg, po; assay type: ADME, organism-based; parameters: dose 20 mg/kg, route oral; settings: in vivo
In short: (§1)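 Oral dose of 20 mg/kg in PG/Tween (4/1), given by intubation tube to C57BL/6J mice (n = 3). Plasma sampled up to 8 h after dosing and compound levels measured by LC/MS. Values are arithmetic means of at least two experiments.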

[3] = Half life in C57BL/6J mouse at 20 mg/kg, po; assay type: ADME, organism-based; parameters: dose 20 mg/kg, route oral; settings: in vivo; in short: as §1
[4] = Tmax in C57BL/6J mouse at 20 mg/kg, po; assay type: ADME, organism-based; parameters: dose 20 mg/kg, route oral; settings: in vivo; in short: as §1
[5] = AUC (0 to8 hrs) in C57BL/6J mouse at 20 mg/kg, po; assay type: ADME, organism-based; parameters: time < 8 hr, dose 20 mg/kg, route oral; settings: plasma; in short: as §1
Mus musculus [6] = test: (§2) Oral bioavailability in C57BL/6J mouse at 20 mg/kg; assay type: ADME, organism-based; settings: in vivo
Mus musculus [7] = test: In vivo inhibition of SCD1 in non-fat diet-induced oral dosed C57BL/6J mouse liver assessed as conversion of ratio of [14C]oleate to [14C]stearate after 2 to 3 hrs; assay type: functional; settings: read-out: ID50 (the source's name)
In short: (§3)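 C57BL/6J mice on a non-fat diet (n = 2) dosed with inhibitor 2 h or 6 h before [14C]stearate. Mice killed 1 h after the [14C]stearate injection and livers removed. ID50 in mg/kg is the arithmetic mean of at least two experiments.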

Mus musculus [8] = test: In vivo inhibition of SCD1 in non-fat diet-induced oral dosed C57BL/6J mouse liver assessed as conversion of ratio of [14C]oleate to [14C]stearate after 6 to 7 hrs; assay type: functional; settings: read-out: ID50 (the source's name); in short: as §3
Mus musculus [9] = organism: Mus musculus; test: Toxicity in C57BL/6J mouse assessed as occurance of abnormilities in eyes; assay type: organism-based; settings: in vivo
In short: (§4)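 C57BL/6J mice (n = 4) on a non-fat diet received oral doses once daily for 7 days, up to 3 mg/kg. The plasma desaturation index (C18:1/C18:0 ratio) served as the biomarker. Skin and eyes were inspected for abnormalities.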

Mus musculus [10] = organism: Mus musculus; test: Toxicity in C57BL/6J mouse assessed as occurance of abnormilities in skin; assay type: organism-based; settings: in vivo; in short: as §4
Mus musculus [11] = test: Reduction of desaturation index, ratio of C18:1 N9(cis)oleate to C18:0 streate in serum of low fat diet fed po dosed C57BL/6J mouse administered as single dose for 7 days measured after seventh dose; assay type: functional; parameters: scale not given: the % may be the effect or the level left; settings: in the assay text read “non-fat diet” for “low fat diet”; in short: as §4
[12] = target: Stearoyl-CoA desaturase 1 (Mus musculus) (UniProt P13516); test: Inhibition of SCD1 in mouse liver assessed as conversion of [14C]stearate to [14C]oleate after 60 mins in S9 microsomal fraction
[13] = target: Stearoyl-CoA desaturase (Homo sapiens) (UniProt O00767); test: Inhibition of SCD1 in human 293A cells S9 microsomal fraction assessed as conversion of [14C]stearate to [14C]oleate after 60 mins
Stearoyl-CoA desaturase [14] = target: T1, Stearoyl-CoA desaturase; test: Inhibition of SCD1 in human 293A cell microsomal fraction assessed as conversion of [14C]stearate to [14C]oleate after 60 mins at 0.4 uM
Mus musculus [15] = test: In vivo inhibition of SCD1 in db/db mouse liver assessed as conversion of [14C]stearate to [14C]oleate administered through oral gavage; assay type: functional; settings: read-out: ID50 (the source's name)
[16] = Clearance in C57BL/6J mouse at 5 mg/kg, iv; assay type: ADME, organism-based; parameters: dose 5 mg/kg, route intravenous; settings: in vivo
In short: (§5)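 Single iv dose of 5 mg/kg in DMA/Tween80/saline (10/10/80), injected into the tail vein of C57BL/6J mice (n = 2). Plasma collected up to 8 h after dosing and compound measured by LC/MS. Values are arithmetic means of at least two experiments.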

[17] = Volume of distribution in C57BL/6J mouse at 5 mg/kg, iv; assay type: ADME, organism-based; parameters: dose 5 mg/kg, route intravenous; settings: in vivo; in short: as §5
[18] = as §2; assay type: ADME, organism-based; settings: C57BL/6J, in vivo

IC50 (Stearoyl-CoA desaturase [1]) | IC50 [12] | IC50 [13] | Structure (SMILES) | ED50 (Mus musculus [15]) | other results
0.8 nM | 0.06 nM | 0.03 nM | FC(F)(F)c1cccc2c1CCC1(CCN(c3ccc(-c4nnc(Cc5cccnc5)o4)nn3)CC1)O2 | – | Cmax [2]: 2600 ng/mL; half-life [3]: 1.4 h; Tmax [4]: 1 h; AUC(0-t) at 8 h [5]: 7800 ng·h/mL; F (Mus musculus [6]): Not Active; ED50 (Mus musculus [7]): 0.5 mg/kg; ED50 (Mus musculus [8]): 0.8 mg/kg; Activity (Mus musculus [9]): Non-toxic; Activity (Mus musculus [10]): Non-toxic; Activity (Mus musculus [11]): 75%
35 nM | 16 nM | 2 nM | FC(F)(F)c1cccc2c1CCC1(CCN(c3ccc(-c4nnc(CCc5cccnc5)o4)nn3)CC1)O2 | – | –
– | 76 nM | – | O=C(NCC(O)c1ccccc1)c1ccc(N2CCC3(CC2)Cc2ccccc2CO3)nn1 (stereo not drawn) | – | IC50 (Stearoyl-CoA desaturase [14]): > 400 nM
– | – | – | O=C(NCC(O)c1ccccc1)c1ccc(N2CCC3(CC2)CC(O)c2c(F)cccc2O3)nn1 (stereo not drawn) | 7 mg/kg | –
38 nM | 65 nM | 4 nM | Cn1nc(Cc2cccnc2)nc1-c1ccc(N2CCC3(CCc4c(cccc4C(F)(F)F)O3)CC2)nn1 | – | –
– | – | > 10000 nM | O=C(NCC(O)c1ccccc1)c1ccc(N2CCC3(CC2)Oc2ccccc2CC3=O)nn1 (stereo not drawn) | – | –
4 nM | 1 nM | 0.13 nM | FC(F)(F)c1cccc2c1CCC1(CCN(c3ccc(-c4nnc(Cc5cccnc5)[nH]4)nn3)CC1)O2 | – | –
560 nM | 49 nM | 300 nM | O=C(NCC(O)c1ccccc1)c1ccc(N2CCC3(CC2)Oc2ccccc2CC3O)nn1 (stereo not drawn) | – | –
– | – | – | O=C(NCC(O)c1cccnc1)c1ccc(N2CCC3(CCc4c(F)ccc(F)c4O3)CC2)nn1 (stereo not drawn) | 5 mg/kg | –
– | – | – | O=C(NCC(O)c1ccccc1)c1ccc(N2CCC3(CC2)CC(O)c2ccccc2O3)nn1 (stereo not drawn) | 15 mg/kg | –
7 nM | 6 nM | 12 nM | O=C(NCC(O)c1cccnc1)c1ccc(N2CCC3(CCc4c(F)cccc4O3)CC2)nn1 (stereo not drawn) | 2 mg/kg | –
– | – | – | O=C(NCC(O)c1cccnc1)c1ccc(N2CCC3(CCc4c(Cl)cccc4O3)CC2)nn1 (stereo not drawn) | 3 mg/kg | –
– | – | – | Cc1cccc2c1CCC1(CCN(c3ccc(C(=O)NCC(O)c4cccnc4)nn3)CC1)O2 (stereo not drawn) | 4 mg/kg | –
– | – | 2000 nM | O=C(NCC(O)c1ccccc1)c1ccc(N2CCC3(CC2)Cc2ccccc2C3=O)nn1 (stereo not drawn) | – | –
– | – | > 1000 nM | O=C(NCC(O)c1ccccc1)c1ccc(N2CCC3(CC2)CC(O)c2cc(F)ccc2O3)nn1 (stereo not drawn) | – | –
– | – | > 1000 nM | COc1cccc2c1C(O)CC1(CCN(c3ccc(C(=O)NCC(O)c4ccccc4)nn3)CC1)O2 (stereo not drawn) | – | –
– | – | – | O=C(NCC(O)c1ccccc1)c1ccc(N2CCC3(CC2)CC(O)c2ccc(F)cc2O3)nn1 (stereo not drawn) | 20 mg/kg | –
– | 61 nM | 790 nM | O=C(NCC(O)c1ccccc1)c1ccc(N2CCC3(C=Cc4ccccc4O3)CC2)nn1 (stereo not drawn) | – | –
– | > 10000 nM | – | O=C(NCC(O)c1ccccc1)c1ccc(N2CCC3(CC2)Oc2ccccc2C3=O)nn1 (stereo not drawn) | – | –
– | – | – | O=C(NCC(O)c1cccnc1)c1ccc(N2CCC3(CCc4c(cccc4C(F)(F)F)O3)CC2)nn1 (stereo not drawn) | 0.8 mg/kg | clearance [16]: 17 mL/min/kg; Vd [17]: 1 L/kg; Cmax [2]: 3500 ng/mL; half-life [3]: 2 h; Tmax [4]: 1 h; AUC(0-t) at 8 h [5]: 13000 ng·h/mL; bioavailability [18]: 67%; ED50 (Mus musculus [7]): 0.9 mg/kg; ED50 (Mus musculus [8]): 2.5 mg/kg
– | > 10000 nM | – | FC(F)(F)c1cccc2c1CCC1(CCN(c3ccc(-c4nnc(-c5cccnc5)o4)nn3)CC1)O2 | – | –
690 nM | 50 nM | 250 nM | O=C(NCC(O)c1ccccc1)c1ccc(N2CCC3(CC2)CC(=O)c2ccccc2O3)nn1 (stereo not drawn) | – | –
